According to ChEMBL document CHEMBL2380216, “Design and selection parameters to accelerate the discovery of novel central nervous system positron emission tomography (PET) ligands and their application in the development of a novel phosphodiesterase 2A PET ligand” (J Med Chem, 2013):
Calls of active or inactive are those of the source. No cut-off for these calls is given here.

Key:
[1] = Apparent permeability across apical to basolateral side in dog RRCK cells; assay type: ADME, cell-based, Canis lupus familiaris, MDCKII-LE; details: MDCK
[2] = Drug uptake in cynomolgus monkey caudate nucleus at 215 MBq, iv measured for 90 mins by PET analysis; assay type: ADME, organism-based, Macaca fascicularis; details: in vivo, 1.5 h
Procedure, shortened: (§1)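 Male cynomolgus monkeys (n=2, 5–6 years) were fasted overnight and given ketamine 10 mg/kg IM plus glycopyrrolate 0.01 mg/kg IM. They were intubated and maintained under isoflurane (1.5−2.0% in O2). The radiotracer was given as an IV saphenous bolus targeting 37 MBq/kg. A 57Co transmission scan provided attenuation/scatter correction. A 90 min dynamic acquisition was binned into 16 frames (5×1, 5×5, 6×10 min).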

[3] = tested on: Putamen; experiment: Drug uptake in cynomolgus monkey putamen at 215 MBq, iv measured for 90 mins by PET analysis; assay type: ADME, organism-based, Macaca fascicularis; details: in vivo, 1.5 h; procedure, shortened: as §1
[4] = Drug uptake in cynomolgus monkey cerebellum at 215 MBq, iv measured for 90 mins by PET analysis; assay type: ADME, organism-based, Macaca fascicularis; details: in vivo, 1.5 h; procedure, shortened: as §1
[5] = Drug uptake in cynomolgus monkey skull at 215 MBq, iv measured for 90 mins by PET analysis; assay type: ADME, organism-based, Macaca fascicularis; details: in vivo, 1.5 h; procedure, shortened: as §1
[6] = biological target: High affinity cGMP-specific 3',5'-cyclic phosphodiesterase 9A (Homo sapiens, UniProt O76083); experiment: Inhibition of PDE9A (unknown origin)
[7] = biological target: High affinity cAMP-specific and IBMX-insensitive 3',5'-cyclic phosphodiesterase 8B (Homo sapiens, UniProt O95263); experiment: Inhibition of PDE8B (unknown origin)
[8] = biological target: cGMP-specific 3',5'-cyclic phosphodiesterase (Homo sapiens, UniProt O76074); experiment: Inhibition of PDE5A (unknown origin)
[9] = biological target: cAMP and cAMP-inhibited cGMP 3',5'-cyclic phosphodiesterase 10A (Homo sapiens, UniProt Q9Y233); experiment: Inhibition of PDE10A (unknown origin)
[10] = tested on: Cynomolgus monkey; experiment: Binding affinity to PDE2A in cynomolgus monkey striatum at 215 MBq, iv measured for 90 mins by PET analysis; assay type: functional, organism-based; details: Macaca fascicularis, 215 M, tested as the 18F-labelled form
Procedure, shortened: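 Two male cynomolgus monkeys, 5–6 years old, were fasted overnight and premedicated with ketamine (10 mg/kg IM) and glycopyrrolate (0.01 mg/kg IM). They were then intubated and kept under isoflurane (1.5−2.0% in oxygen). Tracer was an IV bolus via the saphenous vein, targeting 37 MBq/kg. A 90 min dynamic scan followed. Striatal binding potential was derived by a simplified reference tissue model, with cerebellum as the reference region.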

[11] = biological target: cGMP-dependent 3',5'-cyclic phosphodiesterase (Homo sapiens, UniProt O00408); experiment: Inhibition of full length recombinant human PDE2A expressed in Sf21 cells using [3H]-cGMP as substrate by scintillation proximity assay
[12] = Fraction unbound in human plasma; assay type: ADME, cell-free
[13] = biological target: Dual specificity calcium/calmodulin-dependent 3',5'-cyclic nucleotide phosphodiesterase 1B (Homo sapiens, UniProt Q01064); experiment: Inhibition of PDE1B (unknown origin)
[14] = Fraction unbound in rat plasma; assay type: ADME, cell-free
[15] = biological target: cGMP-inhibited 3',5'-cyclic phosphodiesterase 3A (Homo sapiens, UniProt Q14432); experiment: Inhibition of PDE3A (unknown origin)
[16] = biological target: 3',5'-cyclic-AMP phosphodiesterase 4D (Homo sapiens, UniProt Q08499); experiment: Inhibition of PDE4D (unknown origin)
[17] = biological target: 3',5'-cyclic-AMP phosphodiesterase 7B (Homo sapiens, UniProt Q9NP56); experiment: Inhibition of PDE7B (unknown origin)
[18] = Fraction unbound in rat brain; assay type: ADME, tissue-based
[19] = Ratio of total drug level in brain to plasma in Wistar Han rat at 1 mg/kg, iv after 2 hrs; assay type: ADME, organism-based; set-up: dose 1 mg/kg, route intravenous
Procedure, shortened: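 Wistar-Han rats received a single 1 mg/kg IV dose. Total drug levels in brain and plasma were determined from pharmacokinetics over 0−2 h post-dose and expressed as a ratio.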

Chain of 3',5'-cyclic-AMP phosphodiesterase 4D (Q08499 whole entry): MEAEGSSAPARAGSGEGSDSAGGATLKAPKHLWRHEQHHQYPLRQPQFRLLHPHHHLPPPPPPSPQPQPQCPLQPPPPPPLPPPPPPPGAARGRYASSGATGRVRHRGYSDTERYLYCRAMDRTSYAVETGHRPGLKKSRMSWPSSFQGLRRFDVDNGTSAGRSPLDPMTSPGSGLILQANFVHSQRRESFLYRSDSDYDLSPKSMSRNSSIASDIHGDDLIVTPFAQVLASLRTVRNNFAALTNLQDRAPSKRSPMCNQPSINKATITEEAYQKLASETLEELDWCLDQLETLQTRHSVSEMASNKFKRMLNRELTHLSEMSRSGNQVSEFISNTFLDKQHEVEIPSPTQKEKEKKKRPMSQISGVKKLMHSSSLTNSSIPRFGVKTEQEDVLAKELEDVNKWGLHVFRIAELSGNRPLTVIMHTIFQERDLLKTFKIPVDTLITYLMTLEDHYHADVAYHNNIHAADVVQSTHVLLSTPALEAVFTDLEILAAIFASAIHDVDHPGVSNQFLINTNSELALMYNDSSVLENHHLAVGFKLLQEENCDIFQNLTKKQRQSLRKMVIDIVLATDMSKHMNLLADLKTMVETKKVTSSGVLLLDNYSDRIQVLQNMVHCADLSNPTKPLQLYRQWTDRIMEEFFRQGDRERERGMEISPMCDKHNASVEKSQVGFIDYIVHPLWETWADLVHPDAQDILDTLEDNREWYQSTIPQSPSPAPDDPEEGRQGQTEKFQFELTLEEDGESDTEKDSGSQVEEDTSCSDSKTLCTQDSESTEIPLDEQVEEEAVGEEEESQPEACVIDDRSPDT
Chain of cAMP and cAMP-inhibited cGMP 3',5'-cyclic phosphodiesterase 10A (Q9Y233 whole entry): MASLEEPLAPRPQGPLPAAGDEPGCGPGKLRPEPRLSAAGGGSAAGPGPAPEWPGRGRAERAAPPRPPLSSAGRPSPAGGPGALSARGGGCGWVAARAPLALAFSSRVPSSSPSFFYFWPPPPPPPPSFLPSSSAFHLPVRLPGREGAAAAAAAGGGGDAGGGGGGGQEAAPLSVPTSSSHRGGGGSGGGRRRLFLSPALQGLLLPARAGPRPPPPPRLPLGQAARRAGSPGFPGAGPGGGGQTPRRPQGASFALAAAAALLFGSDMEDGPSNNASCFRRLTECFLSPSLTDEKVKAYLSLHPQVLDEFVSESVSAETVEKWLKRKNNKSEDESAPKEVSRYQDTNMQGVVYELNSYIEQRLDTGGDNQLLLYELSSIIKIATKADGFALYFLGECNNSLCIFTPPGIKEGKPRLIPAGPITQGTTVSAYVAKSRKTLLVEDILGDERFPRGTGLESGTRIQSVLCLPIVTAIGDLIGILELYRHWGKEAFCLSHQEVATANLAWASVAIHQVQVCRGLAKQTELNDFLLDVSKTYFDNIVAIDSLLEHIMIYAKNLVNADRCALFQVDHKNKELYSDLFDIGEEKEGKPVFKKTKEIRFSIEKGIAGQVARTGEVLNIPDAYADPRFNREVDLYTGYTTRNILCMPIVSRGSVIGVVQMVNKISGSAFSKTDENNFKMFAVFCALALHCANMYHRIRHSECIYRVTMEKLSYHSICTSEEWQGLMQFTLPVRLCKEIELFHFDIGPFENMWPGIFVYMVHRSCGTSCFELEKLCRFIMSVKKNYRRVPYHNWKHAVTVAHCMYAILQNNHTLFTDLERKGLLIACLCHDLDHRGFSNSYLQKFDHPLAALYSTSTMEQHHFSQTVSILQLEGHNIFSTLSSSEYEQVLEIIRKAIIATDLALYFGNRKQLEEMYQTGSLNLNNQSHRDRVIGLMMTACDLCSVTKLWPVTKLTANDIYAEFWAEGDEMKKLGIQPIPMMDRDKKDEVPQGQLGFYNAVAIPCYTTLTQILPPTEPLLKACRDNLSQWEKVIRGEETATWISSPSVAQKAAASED
Chain of cGMP-dependent 3',5'-cyclic phosphodiesterase (O00408 whole entry): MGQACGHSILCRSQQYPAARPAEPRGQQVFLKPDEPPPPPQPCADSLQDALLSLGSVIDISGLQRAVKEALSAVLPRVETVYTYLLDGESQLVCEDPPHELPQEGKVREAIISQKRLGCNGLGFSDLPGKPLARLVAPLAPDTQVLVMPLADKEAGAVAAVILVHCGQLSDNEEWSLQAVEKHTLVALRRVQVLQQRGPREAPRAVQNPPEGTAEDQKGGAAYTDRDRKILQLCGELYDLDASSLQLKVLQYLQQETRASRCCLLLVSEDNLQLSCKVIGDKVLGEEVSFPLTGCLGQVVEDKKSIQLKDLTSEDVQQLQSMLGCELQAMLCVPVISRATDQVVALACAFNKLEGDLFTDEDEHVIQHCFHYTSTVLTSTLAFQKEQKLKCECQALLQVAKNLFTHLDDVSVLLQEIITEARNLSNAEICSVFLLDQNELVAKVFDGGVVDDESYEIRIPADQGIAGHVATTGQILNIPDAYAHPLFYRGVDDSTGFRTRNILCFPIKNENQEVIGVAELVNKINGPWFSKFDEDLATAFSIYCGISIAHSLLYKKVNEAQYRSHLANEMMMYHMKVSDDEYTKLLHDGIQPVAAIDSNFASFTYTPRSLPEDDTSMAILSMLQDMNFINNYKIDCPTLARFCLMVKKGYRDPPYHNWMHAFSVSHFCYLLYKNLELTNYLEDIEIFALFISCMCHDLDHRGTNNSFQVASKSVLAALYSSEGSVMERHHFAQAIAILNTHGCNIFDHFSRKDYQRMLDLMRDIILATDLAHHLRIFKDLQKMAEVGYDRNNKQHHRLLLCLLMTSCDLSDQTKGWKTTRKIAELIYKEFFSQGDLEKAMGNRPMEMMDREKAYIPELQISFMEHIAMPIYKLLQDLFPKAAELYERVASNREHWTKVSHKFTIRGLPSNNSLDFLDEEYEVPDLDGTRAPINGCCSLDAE
Chain of cGMP-inhibited 3',5'-cyclic phosphodiesterase 3A (Q14432 whole entry): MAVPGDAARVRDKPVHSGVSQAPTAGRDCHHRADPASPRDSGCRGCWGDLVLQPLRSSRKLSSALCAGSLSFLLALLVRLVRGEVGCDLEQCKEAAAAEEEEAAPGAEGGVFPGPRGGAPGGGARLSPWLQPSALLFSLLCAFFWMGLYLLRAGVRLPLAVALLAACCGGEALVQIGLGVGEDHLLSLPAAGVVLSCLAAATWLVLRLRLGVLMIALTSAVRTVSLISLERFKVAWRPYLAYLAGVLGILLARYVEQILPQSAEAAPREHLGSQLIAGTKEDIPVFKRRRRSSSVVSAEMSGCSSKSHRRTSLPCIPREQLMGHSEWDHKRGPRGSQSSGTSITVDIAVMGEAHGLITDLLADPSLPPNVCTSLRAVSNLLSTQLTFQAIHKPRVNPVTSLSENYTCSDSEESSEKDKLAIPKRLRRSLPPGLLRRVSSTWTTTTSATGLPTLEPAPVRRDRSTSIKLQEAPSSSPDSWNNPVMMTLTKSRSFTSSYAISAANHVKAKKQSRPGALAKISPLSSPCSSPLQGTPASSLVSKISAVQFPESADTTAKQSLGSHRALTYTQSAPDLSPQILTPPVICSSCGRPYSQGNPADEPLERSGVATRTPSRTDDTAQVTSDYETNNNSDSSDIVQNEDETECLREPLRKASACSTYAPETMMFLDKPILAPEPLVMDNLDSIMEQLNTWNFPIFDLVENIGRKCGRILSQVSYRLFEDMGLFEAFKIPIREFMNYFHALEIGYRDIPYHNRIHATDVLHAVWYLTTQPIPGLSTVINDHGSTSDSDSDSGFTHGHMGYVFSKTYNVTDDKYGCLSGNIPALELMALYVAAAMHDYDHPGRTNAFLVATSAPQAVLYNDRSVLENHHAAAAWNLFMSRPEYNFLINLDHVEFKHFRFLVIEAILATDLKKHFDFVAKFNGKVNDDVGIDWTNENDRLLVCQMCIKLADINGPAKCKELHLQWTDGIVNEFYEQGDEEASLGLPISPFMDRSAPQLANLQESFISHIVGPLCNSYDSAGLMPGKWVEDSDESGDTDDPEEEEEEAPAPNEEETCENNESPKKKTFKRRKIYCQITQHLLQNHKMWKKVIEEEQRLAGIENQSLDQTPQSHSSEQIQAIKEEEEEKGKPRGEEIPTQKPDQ
Chain of Dual specificity calcium/calmodulin-dependent 3',5'-cyclic nucleotide phosphodiesterase 1B (Q01064 whole entry): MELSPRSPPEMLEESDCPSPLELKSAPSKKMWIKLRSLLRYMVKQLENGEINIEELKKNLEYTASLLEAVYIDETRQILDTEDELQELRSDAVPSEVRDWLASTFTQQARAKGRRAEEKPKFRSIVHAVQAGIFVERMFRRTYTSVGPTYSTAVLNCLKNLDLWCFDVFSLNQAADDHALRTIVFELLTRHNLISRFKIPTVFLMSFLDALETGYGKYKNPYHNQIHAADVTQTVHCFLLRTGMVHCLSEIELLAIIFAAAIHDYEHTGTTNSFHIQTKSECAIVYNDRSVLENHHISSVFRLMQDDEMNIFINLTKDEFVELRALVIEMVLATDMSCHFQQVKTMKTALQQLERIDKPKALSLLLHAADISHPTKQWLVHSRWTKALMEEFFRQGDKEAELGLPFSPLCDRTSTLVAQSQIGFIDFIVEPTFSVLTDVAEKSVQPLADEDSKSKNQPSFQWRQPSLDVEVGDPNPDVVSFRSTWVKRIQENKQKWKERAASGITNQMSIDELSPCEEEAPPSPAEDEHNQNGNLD
Chain of 3',5'-cyclic-AMP phosphodiesterase 7B (Q9NP56 whole entry): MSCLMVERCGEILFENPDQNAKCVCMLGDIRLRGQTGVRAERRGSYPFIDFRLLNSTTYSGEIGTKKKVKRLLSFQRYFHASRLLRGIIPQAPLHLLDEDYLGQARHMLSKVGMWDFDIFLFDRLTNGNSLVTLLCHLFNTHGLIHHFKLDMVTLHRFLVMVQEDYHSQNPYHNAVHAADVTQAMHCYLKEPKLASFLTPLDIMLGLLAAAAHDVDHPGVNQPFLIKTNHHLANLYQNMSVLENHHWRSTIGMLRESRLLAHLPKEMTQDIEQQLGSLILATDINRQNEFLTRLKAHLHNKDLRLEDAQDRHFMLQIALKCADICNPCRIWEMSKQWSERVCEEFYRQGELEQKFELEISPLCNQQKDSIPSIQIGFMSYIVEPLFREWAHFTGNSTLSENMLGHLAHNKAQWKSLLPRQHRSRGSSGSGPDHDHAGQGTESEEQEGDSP

`Cn1ncc(-c2nn(C)c3ncnc(N4CCC4)c23)c1-c1ccc(C(F)(F)F)cc1` showed a Papp A→B [1] of 21.5 ×10⁻⁶ cm/s.
For `Cc1nc(-c2cnn(C)c2-c2ccc(C(F)(F)F)cc2)c2c(N3CC([18F])C3)ncnn12`, the Drug uptake [2] was “Active”, the Drug uptake [3] was “Active” and the Drug uptake [4] was “Active”. For the same compound, the Drug uptake [5] was “Not Active”.
In the case of `Cc1nc(-c2cnn(C)c2-c2ccc(C(F)(F)F)cc2)c2c(N3CC(F)C3)ncnn12`, the IC50 [6] is reported as > 10 µM, the Papp A→B [1] is reported as 21 ×10⁻⁶ cm/s and the IC50 [7] is reported as > 10 µM. For the same compound, the IC50 [8] was 26 µM, the IC50 [9] was 3.9 µM and the Activity [10] was “Active”. The IC50 [11] was 0.53 nM, the fraction unbound [12] was 0.17 and the IC50 [13] was > 30 µM. The fraction unbound [14] was 0.24, the IC50 [15] was > 30 µM and the IC50 [16] was > 30 µM. It also gave an IC50 [17] of 12 µM, a fraction unbound [18] of 0.077 and a BPR ([19]; brain, 2 h) of 1.56.
Work on `COc1ccc(-c2c(-c3nc(C)n4ncnc(N5CCC5)c34)cnn2C)c(C)c1` yielded a Papp A→B [1] of 42 ×10⁻⁶ cm/s, a fraction unbound [12] of 0.23 and a fraction unbound [14] of 0.29. The fraction unbound [18] was 0.17 and the Kp at 2 h ([19]; Wistar Han, brain and plasma, read-out: BPR) was 0.34.
